Test results taken from ChEMBL document CHEMBL3351863, “Optimization of 2-phenyl-pyrimidine-4-carboxamides towards potent, orally bioavailable and selective P2Y(12) antagonists for inhibition of platelet aggregation” (Bioorg Med Chem Lett, 2014).

Tested on: Platelet
Test: Inhibition of ADP-induced platelet aggregation in human platelet rich plasma assessed as remaining activity at 100 nM by in-vitro light transmission aggregometry assay
Assay type: functional
Conditions: not given; call rule not given here
In short: (§1)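 Light transmission aggregometry in human platelet-rich plasma; compound incubated, aggregation triggered with 3 µM ADP; remaining activity (RA) recorded at a single compound level (1000, 500 or 100 nM).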

Row | Structure (SMILES) | Activity [%]
1 | CCOC(=O)N1CCN(C(=O)[C@H](CCC(=O)O)NC(=O)c2cc(NC(C)CO)nc(-c3ccccc3)n2)CC1 (some centres not stated) | <70
2 | CCOC(=O)N1CCN(C(=O)[C@H](CCC(=O)O)NC(=O)c2cc(N3CC[C@H](O)C3)nc(-c3ccccc3)n2)CC1 | <70
3 | CCOC(=O)N1CCN(C(=O)[C@H](CCC(=O)O)NC(=O)c2cc(N3CCC(N)C3)nc(-c3ccccc3)n2)CC1 (some centres not stated) | <70

Tested on: not listed separately
Test: Potency shift, ratio of IC50 for inhibition of ADP-induced platelet aggregation in human platelet rich plasma to IC50 for displacement of [3H]-2-methyl-thio-adenosine 5'-diphosphate from human recombinant P2Y12 expressed in CHO cell membranes
Conditions: not given

Row | Structure (SMILES) | Ratio IC50
4 | CCOC(=O)N1CCN(C(=O)[C@H](CCC(=O)O)NC(=O)c2cc(NC(C)CO)nc(-c3ccccc3)n2)CC1 (some centres not stated) | 0.98
5 | CCOC(=O)N1CCN(C(=O)[C@H](CCC(=O)O)NC(=O)c2cc(N3CC[C@H](O)C3)nc(-c3ccccc3)n2)CC1 | 1.5
6 | CCOC(=O)N1CCN(C(=O)[C@H](CCC(=O)O)NC(=O)c2cc(N3CCC(N)C3)nc(-c3ccccc3)n2)CC1 (some centres not stated) | 1.1

Molecular target: T1, Cytochrome P450 3A4 (Homo sapiens, UniProt P08684)
T1 sequence (P08684 whole entry): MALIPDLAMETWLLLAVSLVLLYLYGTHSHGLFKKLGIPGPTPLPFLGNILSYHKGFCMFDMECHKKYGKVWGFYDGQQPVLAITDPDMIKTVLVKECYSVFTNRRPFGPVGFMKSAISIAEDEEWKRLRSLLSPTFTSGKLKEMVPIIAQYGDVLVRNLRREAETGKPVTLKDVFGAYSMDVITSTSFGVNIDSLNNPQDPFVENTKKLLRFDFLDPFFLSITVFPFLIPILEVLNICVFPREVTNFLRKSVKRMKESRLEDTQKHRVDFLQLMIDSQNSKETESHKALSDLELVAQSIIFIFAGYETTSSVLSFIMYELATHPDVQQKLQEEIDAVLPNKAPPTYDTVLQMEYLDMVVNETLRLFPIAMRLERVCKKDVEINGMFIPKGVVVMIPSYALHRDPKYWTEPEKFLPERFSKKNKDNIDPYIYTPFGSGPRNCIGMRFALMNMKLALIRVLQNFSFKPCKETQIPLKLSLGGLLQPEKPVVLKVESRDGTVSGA
Test: Inhibition of CYP3A4 in human liver microsomes assessed as reduction in midazolam 1'-hydroxylation
Assay type: ADME
Conditions: not given

Row | Structure (SMILES) | inhibition (INH)
7 | CCOC(=O)N1CCN(C(=O)[C@H](CCC(=O)O)NC(=O)c2cc(NC(C)CO)nc(-c3ccccc3)n2)CC1 (some centres not stated) | Not Active
8 | CCOC(=O)N1CCN(C(=O)[C@H](CCC(=O)O)NC(=O)c2cc(N3CC[C@H](O)C3)nc(-c3ccccc3)n2)CC1 | Not Active
9 | CCOC(=O)N1CCN(C(=O)[C@H](CCC(=O)O)NC(=O)c2cc(N3CCC(N)C3)nc(-c3ccccc3)n2)CC1 (some centres not stated) | Not Active

Tested on: Platelet
Test: Inhibition of ADP-induced platelet aggregation in human platelet rich plasma by in-vitro light transmission aggregometry assay
Assay type: functional
Conditions: Homo sapiens, Platelet, Plasma
In short: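 Human platelet-rich plasma incubated with compound, aggregation induced by 3 µM ADP and read by light transmission aggregometry; IC₅₀ derived from concentration–response curve.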

Row | Structure (SMILES) | IC50 [nM]
10 | CCOC(=O)N1CCN(C(=O)[C@H](CCC(=O)O)NC(=O)c2cc(NC(C)CO)nc(-c3ccccc3)n2)CC1 (some centres not stated) | 55
11 | CCOC(=O)N1CCN(C(=O)[C@H](CCC(=O)O)NC(=O)c2cc(N3CC[C@H](O)C3)nc(-c3ccccc3)n2)CC1 | 68
12 | CCOC(=O)N1CCN(C(=O)[C@H](CCC(=O)O)NC(=O)c2cc(N3CCC(N)C3)nc(-c3ccccc3)n2)CC1 (some centres not stated) | 86

Molecular target: P2Y purinoceptor 12 (Homo sapiens, UniProt Q9H244)
Sequence (Q9H244 whole entry): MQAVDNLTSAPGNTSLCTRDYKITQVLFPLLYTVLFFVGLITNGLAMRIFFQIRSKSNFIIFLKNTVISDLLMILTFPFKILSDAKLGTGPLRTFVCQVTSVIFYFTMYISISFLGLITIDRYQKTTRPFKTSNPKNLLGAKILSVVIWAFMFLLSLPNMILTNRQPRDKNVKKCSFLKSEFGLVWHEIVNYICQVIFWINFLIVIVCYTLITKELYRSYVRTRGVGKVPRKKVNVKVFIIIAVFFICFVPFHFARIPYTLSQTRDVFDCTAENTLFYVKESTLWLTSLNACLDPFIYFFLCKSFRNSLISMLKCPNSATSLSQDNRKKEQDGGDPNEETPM
Test: Displacement of [3H]-2-methyl-thio-adenosine 5'-diphosphate from human recombinant P2Y12 expressed in CHO cell membranes by scintillation counting method
Conditions: not given
In short: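 CHO cells expressing recombinant P2Y₁₂ receptors, incubated with tritium-labeled 2-methyl-thio-adenosine 5'-diphosphate plus test compound; IC₅₀ from displacement curves, each point in triplicate; reference compound run with every compound set, and set re-analyzed if its IC₅₀ fell outside pre-set 95% confidence interval.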

Row | Structure (SMILES) | IC50 [nM]
13 | CCOC(=O)N1CCN(C(=O)[C@H](CCC(=O)O)NC(=O)c2cc(NC(C)CO)nc(-c3ccccc3)n2)CC1 (some centres not stated) | 56
14 | CCOC(=O)N1CCN(C(=O)[C@H](CCC(=O)O)NC(=O)c2cc(N3CC[C@H](O)C3)nc(-c3ccccc3)n2)CC1 | 46
15 | CCOC(=O)N1CCN(C(=O)[C@H](CCC(=O)O)NC(=O)c2cc(N3CCC(N)C3)nc(-c3ccccc3)n2)CC1 (some centres not stated) | 76

Molecular target: T1, Cytochrome P450 3A4
Test: Inhibition of CYP3A4 in human liver microsomes assessed as reduction in testosterone 6beta-hydroxylation
Assay type: ADME
Conditions: not given

Row | Structure (SMILES) | inhibition (INH)
16 | CCOC(=O)N1CCN(C(=O)[C@H](CCC(=O)O)NC(=O)c2cc(NC(C)CO)nc(-c3ccccc3)n2)CC1 (some centres not stated) | Not Active
17 | CCOC(=O)N1CCN(C(=O)[C@H](CCC(=O)O)NC(=O)c2cc(N3CC[C@H](O)C3)nc(-c3ccccc3)n2)CC1 | Not Active
18 | CCOC(=O)N1CCN(C(=O)[C@H](CCC(=O)O)NC(=O)c2cc(N3CCC(N)C3)nc(-c3ccccc3)n2)CC1 (some centres not stated) | Not Active

Tested on: not listed separately
Test: Solubility in basic pH
Assay type: physicochemical
Conditions: not given

Row | Structure (SMILES) | solubility
19 | CCOC(=O)N1CCN(C(=O)[C@H](CCC(=O)O)NC(=O)c2cc(NC(C)CO)nc(-c3ccccc3)n2)CC1 (some centres not stated) | soluble
20 | CCOC(=O)N1CCN(C(=O)[C@H](CCC(=O)O)NC(=O)c2cc(N3CC[C@H](O)C3)nc(-c3ccccc3)n2)CC1 | soluble
21 | CCOC(=O)N1CCN(C(=O)[C@H](CCC(=O)O)NC(=O)c2cc(N3CCC(N)C3)nc(-c3ccccc3)n2)CC1 (some centres not stated) | soluble

Tested on: Liver microsome
Test: Metabolic stability assay in rat liver microsomes assessed as parent drug disappearance at 1 uM after 20 mins by HPLC and mass spectrometry method
Assay type: ADME
Conditions: not given

Row | Structure (SMILES) | Stability
22 | CCOC(=O)N1CCN(C(=O)[C@H](CCC(=O)O)NC(=O)c2cc(NC(C)CO)nc(-c3ccccc3)n2)CC1 (some centres not stated) | Stable
23 | CCOC(=O)N1CCN(C(=O)[C@H](CCC(=O)O)NC(=O)c2cc(N3CC[C@H](O)C3)nc(-c3ccccc3)n2)CC1 | Stable
24 | CCOC(=O)N1CCN(C(=O)[C@H](CCC(=O)O)NC(=O)c2cc(N3CCC(N)C3)nc(-c3ccccc3)n2)CC1 (some centres not stated) | Stable

Tested on: Liver microsome
Test: Metabolic stability assay in human liver microsomes assessed as parent drug disappearance at 1 uM after 20 mins by HPLC and mass spectrometry method
Assay type: ADME
Conditions: not given

Row | Structure (SMILES) | Stability
25 | CCOC(=O)N1CCN(C(=O)[C@H](CCC(=O)O)NC(=O)c2cc(NC(C)CO)nc(-c3ccccc3)n2)CC1 (some centres not stated) | Stable
26 | CCOC(=O)N1CCN(C(=O)[C@H](CCC(=O)O)NC(=O)c2cc(N3CC[C@H](O)C3)nc(-c3ccccc3)n2)CC1 | Stable
27 | CCOC(=O)N1CCN(C(=O)[C@H](CCC(=O)O)NC(=O)c2cc(N3CCC(N)C3)nc(-c3ccccc3)n2)CC1 (some centres not stated) | Stable

Tested on: not listed separately
Test: Solubility in neutral pH
Assay type: physicochemical
Conditions: not given

Row | Structure (SMILES) | solubility
28 | CCOC(=O)N1CCN(C(=O)[C@H](CCC(=O)O)NC(=O)c2cc(NC(C)CO)nc(-c3ccccc3)n2)CC1 (some centres not stated) | soluble
29 | CCOC(=O)N1CCN(C(=O)[C@H](CCC(=O)O)NC(=O)c2cc(N3CC[C@H](O)C3)nc(-c3ccccc3)n2)CC1 | soluble
30 | CCOC(=O)N1CCN(C(=O)[C@H](CCC(=O)O)NC(=O)c2cc(N3CCC(N)C3)nc(-c3ccccc3)n2)CC1 (some centres not stated) | soluble

Tested on: Platelet
Test: Inhibition of ADP-induced platelet aggregation in human platelet rich plasma assessed as remaining activity at 500 nM by in-vitro light transmission aggregometry assay
Assay type: functional
Conditions: not given
In short: as §1

Row | Structure (SMILES) | Activity [%]
31 | CCOC(=O)N1CCN(C(=O)[C@H](CCC(=O)O)NC(=O)c2cc(NC(C)CO)nc(-c3ccccc3)n2)CC1 (some centres not stated) | <30
32 | CCOC(=O)N1CCN(C(=O)[C@H](CCC(=O)O)NC(=O)c2cc(N3CC[C@H](O)C3)nc(-c3ccccc3)n2)CC1 | <30
33 | CCOC(=O)N1CCN(C(=O)[C@H](CCC(=O)O)NC(=O)c2cc(N3CCC(N)C3)nc(-c3ccccc3)n2)CC1 (some centres not stated) | <30

Molecular target: Cytochrome P450 2C9 (Homo sapiens, UniProt P11712)
Sequence (P11712 whole entry): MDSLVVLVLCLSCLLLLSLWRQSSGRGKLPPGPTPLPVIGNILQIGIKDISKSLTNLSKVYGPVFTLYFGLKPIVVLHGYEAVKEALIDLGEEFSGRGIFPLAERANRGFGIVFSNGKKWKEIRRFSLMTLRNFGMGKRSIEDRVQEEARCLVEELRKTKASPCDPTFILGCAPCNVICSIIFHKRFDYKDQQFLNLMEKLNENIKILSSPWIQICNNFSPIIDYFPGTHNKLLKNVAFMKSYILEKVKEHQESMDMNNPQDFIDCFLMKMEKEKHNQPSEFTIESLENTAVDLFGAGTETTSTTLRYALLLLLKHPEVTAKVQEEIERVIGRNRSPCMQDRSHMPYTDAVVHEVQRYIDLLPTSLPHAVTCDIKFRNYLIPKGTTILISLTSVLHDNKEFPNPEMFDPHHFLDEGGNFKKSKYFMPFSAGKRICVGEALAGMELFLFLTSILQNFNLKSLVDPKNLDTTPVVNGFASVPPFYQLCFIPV
Test: Inhibition of CYP2C9 in human liver microsomes assessed as reduction in diclofenac 4'-hydroxylation
Assay type: ADME
Conditions: not given

Row | Structure (SMILES) | inhibition (INH)
34 | CCOC(=O)N1CCN(C(=O)[C@H](CCC(=O)O)NC(=O)c2cc(NC(C)CO)nc(-c3ccccc3)n2)CC1 (some centres not stated) | Not Active
35 | CCOC(=O)N1CCN(C(=O)[C@H](CCC(=O)O)NC(=O)c2cc(N3CC[C@H](O)C3)nc(-c3ccccc3)n2)CC1 | Not Active
36 | CCOC(=O)N1CCN(C(=O)[C@H](CCC(=O)O)NC(=O)c2cc(N3CCC(N)C3)nc(-c3ccccc3)n2)CC1 (some centres not stated) | Not Active

Molecular target: Voltage-gated inwardly rectifying potassium channel KCNH2 (Homo sapiens, UniProt Q12809)
Sequence (Q12809 whole entry): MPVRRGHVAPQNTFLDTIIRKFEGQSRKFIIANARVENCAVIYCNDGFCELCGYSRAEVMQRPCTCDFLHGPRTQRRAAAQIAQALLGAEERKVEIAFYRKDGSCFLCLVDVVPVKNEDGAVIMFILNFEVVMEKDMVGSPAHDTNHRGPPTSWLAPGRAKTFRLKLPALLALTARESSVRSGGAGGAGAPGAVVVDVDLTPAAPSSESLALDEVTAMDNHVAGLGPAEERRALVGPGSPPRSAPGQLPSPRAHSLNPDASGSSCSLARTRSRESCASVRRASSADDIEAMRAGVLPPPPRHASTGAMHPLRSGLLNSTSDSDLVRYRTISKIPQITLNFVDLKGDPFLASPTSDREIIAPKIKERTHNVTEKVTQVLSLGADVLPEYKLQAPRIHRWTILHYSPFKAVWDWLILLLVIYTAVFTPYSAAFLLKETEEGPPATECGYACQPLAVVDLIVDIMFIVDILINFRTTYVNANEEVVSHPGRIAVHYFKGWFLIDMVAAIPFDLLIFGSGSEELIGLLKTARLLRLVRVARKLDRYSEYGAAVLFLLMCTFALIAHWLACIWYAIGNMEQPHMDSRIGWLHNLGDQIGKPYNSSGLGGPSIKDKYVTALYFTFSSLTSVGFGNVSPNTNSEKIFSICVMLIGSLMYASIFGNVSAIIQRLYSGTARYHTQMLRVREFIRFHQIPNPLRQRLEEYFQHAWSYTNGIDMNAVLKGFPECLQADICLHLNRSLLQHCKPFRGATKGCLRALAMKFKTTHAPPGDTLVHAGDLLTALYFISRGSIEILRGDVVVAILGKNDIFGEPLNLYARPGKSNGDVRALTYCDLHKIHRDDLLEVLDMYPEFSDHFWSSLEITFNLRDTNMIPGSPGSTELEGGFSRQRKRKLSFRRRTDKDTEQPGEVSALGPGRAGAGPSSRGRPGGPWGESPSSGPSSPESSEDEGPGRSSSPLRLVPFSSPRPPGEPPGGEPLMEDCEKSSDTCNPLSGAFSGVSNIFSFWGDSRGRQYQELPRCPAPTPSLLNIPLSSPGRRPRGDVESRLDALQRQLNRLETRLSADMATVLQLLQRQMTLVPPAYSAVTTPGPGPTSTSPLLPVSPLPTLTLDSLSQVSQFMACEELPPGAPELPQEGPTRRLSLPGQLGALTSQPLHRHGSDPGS
Test: Inhibition of human ERG expressed in HEK cells by patch-clamp assay
Assay type: cell-based
Conditions: hek293

Row | Structure (SMILES) | inhibition (INH)
37 | CCOC(=O)N1CCN(C(=O)[C@H](CCC(=O)O)NC(=O)c2cc(NC(C)CO)nc(-c3ccccc3)n2)CC1 (some centres not stated) | Not Active
38 | CCOC(=O)N1CCN(C(=O)[C@H](CCC(=O)O)NC(=O)c2cc(N3CC[C@H](O)C3)nc(-c3ccccc3)n2)CC1 | Not Active
39 | CCOC(=O)N1CCN(C(=O)[C@H](CCC(=O)O)NC(=O)c2cc(N3CCC(N)C3)nc(-c3ccccc3)n2)CC1 (some centres not stated) | Not Active

Molecular target: Cytochrome P450 2D6 (Homo sapiens, UniProt P10635)
Sequence (P10635 whole entry): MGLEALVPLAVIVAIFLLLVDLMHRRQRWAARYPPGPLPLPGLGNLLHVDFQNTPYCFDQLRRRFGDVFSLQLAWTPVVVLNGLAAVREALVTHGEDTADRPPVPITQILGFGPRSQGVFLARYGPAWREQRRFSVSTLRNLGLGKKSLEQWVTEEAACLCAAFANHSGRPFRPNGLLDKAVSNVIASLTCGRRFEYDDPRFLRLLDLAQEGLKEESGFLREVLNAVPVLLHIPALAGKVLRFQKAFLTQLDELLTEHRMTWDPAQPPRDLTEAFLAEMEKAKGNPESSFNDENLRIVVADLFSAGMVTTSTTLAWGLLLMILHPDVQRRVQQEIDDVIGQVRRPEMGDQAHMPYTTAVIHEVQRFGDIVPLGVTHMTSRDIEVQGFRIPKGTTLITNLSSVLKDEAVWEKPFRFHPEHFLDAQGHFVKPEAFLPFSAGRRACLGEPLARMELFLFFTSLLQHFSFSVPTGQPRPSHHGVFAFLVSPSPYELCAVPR
Test: Inhibition of CYP2D6 in human liver microsomes assessed as reduction in dextromethorphan-O demethylation
Assay type: ADME
Conditions: not given

Row | Structure (SMILES) | inhibition (INH)
40 | CCOC(=O)N1CCN(C(=O)[C@H](CCC(=O)O)NC(=O)c2cc(NC(C)CO)nc(-c3ccccc3)n2)CC1 (some centres not stated) | Not Active
41 | CCOC(=O)N1CCN(C(=O)[C@H](CCC(=O)O)NC(=O)c2cc(N3CC[C@H](O)C3)nc(-c3ccccc3)n2)CC1 | Not Active
42 | CCOC(=O)N1CCN(C(=O)[C@H](CCC(=O)O)NC(=O)c2cc(N3CCC(N)C3)nc(-c3ccccc3)n2)CC1 (some centres not stated) | Not Active
